The list is not random: actives were taken first. Their share in the collection is about 1.5%.
SENP1 inh: SENP1 (human) catalytic domain inhibition | Q9P0U3 | recombinant SENP1 catalytic domain, CyPet-SUMO1-YPet FRET cleavage | inhibition, % at 10 µM | actives 0.21% (n = 360,000);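 active = inhibition at least 30% at 10 µM, raw YFP signal under a set limit, fluorescence ratio 0.5 to 1.5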
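Compound: 10 µM single point, 0.5% DMSO; Test system: hSENP1 catalytic domain, recombinant; Timing: 50 min reaction at room temperature; Technique: FRET, CFP and YFP emission; Control set: no-enzyme wells low, DMSO-plus-enzyme wells high control.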
Myeloid diff MLP: myeloid differentiation induction | actives 1% (n = 360,000) | calls only at 10 µM | ER-HoxA9 myeloid progenitors, lysozyme-GFP differentiation, flow cytometry | AID 624256;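 active = normalized GFP-positive differentiation at or above the plate's own cutoff, the solvent-only control mean plus 3 SD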;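 note: cells exposed to compound for four days before flow analysis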
Platelet DG rel: platelet dense granule release activity; inhibition, %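 (compounds screened at 7.5 µM in platelet-rich plasma)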; human platelet-rich plasma, SFLLRN dense granule ATP release, luminescence; AID 1663; actives 0.22% (n = 300,000);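 active = mean replicate score, as percent of positive control, at or above 50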
VLA-4 inh: inhibition in a human VLA-4 binding assay; inhibition, % (about 7 µM as worked out from the volumes in the protocol); actives 0.2% (n = 330,000); P13612; VLA-4 expressing cells, ligand binding flow cytometry; in the data active = inhibition above about 50%
Target sequence (P13612 whole entry, looked up): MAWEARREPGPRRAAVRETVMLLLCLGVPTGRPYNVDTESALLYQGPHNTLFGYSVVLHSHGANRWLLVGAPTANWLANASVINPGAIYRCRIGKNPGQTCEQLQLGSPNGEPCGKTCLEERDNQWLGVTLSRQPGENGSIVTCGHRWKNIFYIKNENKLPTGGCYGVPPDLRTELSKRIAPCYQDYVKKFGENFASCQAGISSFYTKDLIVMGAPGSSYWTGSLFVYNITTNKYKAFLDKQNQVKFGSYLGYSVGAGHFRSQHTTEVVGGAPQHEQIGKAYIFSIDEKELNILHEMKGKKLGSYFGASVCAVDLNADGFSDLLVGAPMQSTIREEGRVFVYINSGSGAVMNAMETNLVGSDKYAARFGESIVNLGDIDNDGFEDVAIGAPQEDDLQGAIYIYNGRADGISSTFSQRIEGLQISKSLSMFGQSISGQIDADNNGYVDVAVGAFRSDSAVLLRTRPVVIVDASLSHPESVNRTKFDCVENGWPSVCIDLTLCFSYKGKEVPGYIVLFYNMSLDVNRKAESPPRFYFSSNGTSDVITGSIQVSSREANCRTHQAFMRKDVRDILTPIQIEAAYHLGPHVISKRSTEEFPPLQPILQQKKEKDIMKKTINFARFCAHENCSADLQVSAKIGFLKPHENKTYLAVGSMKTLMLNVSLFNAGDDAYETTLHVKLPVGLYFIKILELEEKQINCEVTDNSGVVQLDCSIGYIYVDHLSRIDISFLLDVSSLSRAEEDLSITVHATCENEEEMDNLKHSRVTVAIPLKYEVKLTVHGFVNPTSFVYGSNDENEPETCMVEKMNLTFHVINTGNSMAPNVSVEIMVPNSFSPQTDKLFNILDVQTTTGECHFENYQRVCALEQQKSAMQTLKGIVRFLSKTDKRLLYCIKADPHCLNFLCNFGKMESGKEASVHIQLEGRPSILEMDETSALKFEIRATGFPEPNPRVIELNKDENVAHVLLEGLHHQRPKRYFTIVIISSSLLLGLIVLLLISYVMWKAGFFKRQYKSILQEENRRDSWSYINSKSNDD
VLA-4 mod pick: confirmation of allosteric modulators of human VLA-4 integrin | shares compounds with VLA-4 inh | U937 cells, HUTS-21 LIBS mAb binding, flow cytometry; LDV ligand present at threefold Kd | inhibition, % at 6.7 µM | actives 2% (n = 1,300) | AID 2813; in the data active = inhibition above about 40%
Of the large screens only hits and unclear results are named; the others gave an inactive call (follow-up assays come after a bar, where shown); ! = not active in a repeat.

COC(=O)c1cc2c(ccn2-c2ccc(F)cc2)n1C(C)C	VLA-4 inh 63 | VLA-4 mod pick inactive
O=C(Nc1ccc(Cl)c(S(=O)(=O)N2CCOCC2)c1)c1cn2ccccc2n1	none
CCc1ccc([C@H]2C(C(=O)O)=C[C@@H](C(C)(C)C)N2S(=O)(=O)c2ccc(C)cc2)cc1	none (no result: Platelet DG rel) | VLA-4 mod pick inactive
Cc1ccc(S(=O)(=O)N2[C@@H](c3ccc(C(C)(C)C)cc3)C(C(=O)O)=CC[C@H]2c2cccs2)cc1	VLA-4 inh 60 (no result: Platelet DG rel) | VLA-4 mod pick inactive
CCOc1ccc(S(=O)(=O)Nc2cc(OC)ccc2OC)cc1	VLA-4 inh 53 (no result: Myeloid diff MLP) | VLA-4 mod pick 56
O=C(Nc1ccc(Cl)cc1)OCc1cncs1	none | VLA-4 mod pick inactive
O=C(Nc1cccc(Cl)c1)OCc1cncs1	none | VLA-4 mod pick inactive
Cc1ccc(SCC(=O)OC(C)C(=O)NCc2ccccc2)cc1C (stereo not given)	none
CCOc1ccc(CNC(=O)CCCC(=O)n2ncc3cc(C)ccc32)cc1	VLA-4 inh 59 | VLA-4 mod pick inactive
O=S(=O)(NCCc1cn2ccccc2n1)c1ccc2c(c1)OCCO2	none
COc1ccc(CNC(=O)C2CCN(S(C)(=O)=O)CC2)c(OC)c1	VLA-4 inh 53 | VLA-4 mod pick inactive
CC[C@@H]1C=C(C(=O)O)[C@H](c2ccc(C)cc2)N1S(=O)(=O)c1ccc(C)cc1	none (no result: Platelet DG rel) | VLA-4 mod pick inactive
Cc1ccc2[nH]c(C(=O)N3CCC(C(N)=O)CC3)cc2c1	none
N#Cc1cccc(NS(=O)(=O)c2ccccc2Cl)c1	none (no result: Platelet DG rel) | VLA-4 mod pick inactive
CCCn1c(SCC(=O)NC)nc2sc3c(c2c1=O)CCC3	VLA-4 inh 57 | VLA-4 mod pick inactive
O=C(COC(=O)c1ccccc1)NC1CCCCCC1	none (no result: Platelet DG rel) | VLA-4 mod pick inactive
CC(OC(=O)CCCC(=O)Nc1ccccc1)C(=O)c1ccccc1 (stereo not given)	none
c1ccc2cc(N3CCCCC3)ccc2c1	none (no result: Platelet DG rel, VLA-4 inh)
CN(C)c1ccc(CNS(=O)(=O)c2ccc3c(c2)C(C)(C)C(=O)N3C)cc1	VLA-4 inh 52 | VLA-4 mod pick inactive
COc1ccc([C@H]2C(C(=O)O)=C[C@@H](C(C)(C)C)N2S(=O)(=O)c2ccc(C)cc2)cc1OC	none (no result: Platelet DG rel) | VLA-4 mod pick inactive
Cc1cc(Oc2ccccc2)nc(SCC(=O)Nc2ccccc2)n1	VLA-4 inh 70 | VLA-4 mod pick inactive
CCn1c(N)c(C(=O)NCC2CCCO2)sc1=S (stereo not given)	none
CC[C@@H]1C=C(C(=O)O)[C@H](c2ccc(OC)c(OC)c2)N1S(=O)(=O)c1ccc(C)cc1	none (no result: Platelet DG rel) | VLA-4 mod pick inactive
COC(=O)c1ccc(OCC(=O)NCCC2=CCCCC2)c(OC)c1	none (no result: Platelet DG rel)
COCCn1c(Cc2ccccc2)nnc1SCc1ccc([N+](=O)[O-])cc1	none | VLA-4 mod pick inactive
COc1ccc(-c2c(NC(=O)c3ccco3)oc3c(C)cccc3c2=O)cc1OC	none
C[C@H](CO)N1C[C@H](C)[C@@H](CN(C)S(=O)(=O)c2ccccc2)Oc2ccc(NS(=O)(=O)c3cccs3)cc2C1=O	none (no result: Platelet DG rel)
O=c1oc2ccccc2cc1-c1csc(Cc2nc(-c3ccc(Cl)cc3)cs2)n1	none
CCOc1ccc(CNC(=O)CCC(=O)n2ncc3ccc(Cl)cc32)cc1	none
Nc1nc(N)c2[nH]cnc2n1	none (no result: SENP1 inh, Myeloid diff MLP)
CN(CCCNC(=O)CCC(=O)N1CCOc2ccc(Cl)cc21)Cc1ccccc1	none
COc1cccc(CN2CCN(CCCc3ccccc3)C(CCO)C2)c1OC (stereo not given)	none
Cc1ccc(-c2cc(-c3ccc(Cl)cc3)c(C#N)c(N)n2)o1	none
CCOc1ccccc1N1CCN(C(=O)c2cc3cc(OC)ccc3[nH]2)CC1	none
COc1cc2c(cc1OC)-c1cc(N3CCc4ccccc43)nc(=O)n1CC2	Platelet DG rel inconclusive
CN(C)c1cccc(C(=O)OCC(=O)N(C)c2ccccc2)c1	none | VLA-4 mod pick inactive
Cc1ccc(S(=O)(=O)NC(=O)C2(C)CCN2C(=O)C2CCCCC2)nc1 (stereo not given)	none (no result: Platelet DG rel, VLA-4 inh)
Nc1ncnc2nc[nH]c12	VLA-4 inh 58! | VLA-4 mod pick inactive
Cc1ccc(C(=O)C(C)[n+]2cccc(C(N)=O)c2)cc1 (stereo not given)	none
O=C(CSCc1cccc(Br)c1)N=Nc1c(O)[nH]c2ccccc12	VLA-4 inh 57 | VLA-4 mod pick inactive
N#Cc1ccccc1N1CCN(C(=O)c2ccc(NC(=O)c3ccc(Br)o3)cc2)CC1	none (no result: Platelet DG rel)
CNc1ncnc2c1ncn2[C@H]1CN(CCc2ccccc2)C[C@@H](CO)O1	none (no result: Platelet DG rel, VLA-4 inh)
COc1ccccc1C1NC(=O)c2ccccc2O1 (stereo not given)	none
COc1ccc2[nH]c(S(=O)Cc3ncc(C)c(OC)c3C)nc2c1 (stereo not given)	VLA-4 inh 54! | VLA-4 mod pick inactive
C#CC1CN(Cc2ccccc2)CC(C#C)N1C (stereo not given)	VLA-4 inh 62 | VLA-4 mod pick inactive

Screening data (PubChem BioAssay)
